Assay [1] deals with Acanthocheilonema viteae. Kind of assay: In vivo anti-filarial (microfilaricidal) activity at an ip dose of 50 mg/kg (for 5 days) against A. viteae in Mastomys coucha. The class given is functional. Conditions: route intraperitoneal. A digest of the protocol:
(§1)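 Acanthocheilonema viteae infection in Mastomys coucha; compounds given as fine suspensions in 1% Tween 80 for 5 consecutive days, 50 mg/kg ip and/or 200 mg/kg orally. Micro- and macrofilaricidal action and sterilisation of surviving female worms were scored. Two to three animals per dose level, with at least two replicate experiments.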

For assay [2], the system named is Acanthocheilonema viteae. Kind of assay: Antifilarial activity as percent of surviving A. viteae in Mastomys coucha sterlized after an intraperitoneal dose of 50 mg/kg (for 5 days). It counts as functional. The gist of the method:
as §1

Assay [3] concerns Acanthocheilonema viteae. The assay is described as follows: In vivo anti-filarial (macrofilaricidal) activity at an ip dose of 50 mg/kg (for 5 days) against A. viteae in Mastomys coucha. The class given is functional. Conditions: route intraperitoneal. A digest of the protocol: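 Infected *Mastomys coucha* were dosed for 5 consecutive days, either 50 mg/kg ip or 200 mg/kg orally. Compounds were given as fine suspensions in 1% Tween 80. Each dose level used two to three animals, with at least two replicates to confirm activity. Micro- and macrofilaricidal action was scored by the cited earlier method.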

The subject of assay [4] is Mus musculus. Kind of assay: In vivo anti-filarial (mif-microfilaricidal) activity at an po dose of 250 mg/kg (for 5 days) against Brugia malayi. It counts as functional. A digest of the protocol: (§2)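 Male Mastomys, 6 weeks old, each inoculated with 50 infective Brugia malayi larvae recovered from infected Aedes aegypti. Screening followed the A. viteae protocol, with a 1% Tween 80 suspension for 5 days at 50 mg/kg ip or 250 mg/kg orally. Micro- and macrofilaricidal action and sterilisation of surviving females were scored. Two to three animals per dose.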

The subject of assay [5] is Rattus norvegicus. Kind of assay: Antifilarial activity evaluated as percent of surviving Litomosoides carinii in cotton rats that were sterlized after an ip dose of 30 mg/kg (for 5 days). The class given is functional. The conditions noted are these: route intraperitoneal. The gist of the method: (§3)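 Cotton rats (Sigmodon hispidus), 6 weeks old, infected with Litomosoides carinii through the mite vector Liponyssus bacoti. Animals with ≥250 microfilariae/5 mm blood were used. Dosed 30 mg/kg ip for 5 consecutive days as a 1% Tween 80 suspension. Blood microfilariae were checked before treatment and weekly until day 42, when animals were killed and adult male and female worms examined.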

In assay [6] the test system is Acanthocheilonema viteae. The assay is described as follows: In vivo anti-filarial (mif-macrofilaricidal) activity at an oral dose of 200 mg/kg (for 5 days) against A. viteae in Mastomys coucha.
Assay [7] relates to Mus musculus. The assay is described as follows: In vivo anti-filarial (mif-microfilaricidal) activity at an ip dose of 50 mg/kg (for 5 days) against Brugia malayi. It counts as functional. The conditions noted are these: route intraperitoneal. A digest of the protocol: (§4)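 Male *Mastomys* infected at 6 weeks old with *B. malayi* larvae were dosed for 5 days, 50 mg/kg ip or 250 mg/kg orally, as a 1% Tween 80 suspension. Screening followed the *A. viteae* scheme. Micro- and macrofilaricidal action and sterilization of surviving female worms were scored. Each dose used two to three animals, with at least duplicate confirmation.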

Assay [8] relates to Mus musculus. Kind of assay: Antifilarial activity evaluated as percent of surviving Brugia malayi that were sterlized after an ip dose of 50 mg/kg (for 5 days). It counts as functional. The conditions noted are these: route intraperitoneal. The gist of the method:
as §2

Assay [9] deals with Acanthocheilonema viteae. Kind of assay: In vivo anti-filarial (mif-microfilaricidal) activity at an ip dose of 200 mg/kg (for 5 days) against A. viteae in Mastomys coucha.
Assay [10] relates to Mus musculus. Kind of assay: In vivo anti-filarial (maf-macrofilaricidal) activity at an ip dose of 50 mg/kg (for 5 days) against Brugia malayi. It counts as functional. The conditions noted are these: route intraperitoneal. The gist of the method:
as §4

In assay [11] the test system is Rattus norvegicus. The assay is described as follows: In vivo anti-filarial (mif-microfilaricidal) activity at an ip dose of 30 mg/kg (for 5 days) against Litomosoides carinii in cotton rats. It counts as functional. Conditions: route intraperitoneal. The gist of the method:
(§5)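 They received 30 mg/kg ip for 5 consecutive days as a 1% Tween 80 suspension. Blood microfilariae were counted before treatment and then weekly until day 42. Animals were then killed and adult worm condition scored.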

The test system of assay [12] is Rattus norvegicus. The assay is described as follows: (§6) In vivo anti-filarial (maf-macrofilaricidal) activity at an ip dose of 30 mg/kg (for 5 days) against Litomosoides carinii in cotton rats. The class given is functional. The conditions noted are these: route intraperitoneal. A digest of the protocol: as §5
Assay [13] relates to Mus musculus. Kind of assay: In vivo anti-filarial (maf-macrofilaricidal) activity at an po dose of 250 mg/kg (for 5 days) against Brugia malayi. The class given is functional. The gist of the method:
as §4

Assay [14] relates to Acanthocheilonema viteae. The assay is described as follows: In vivo anti-filarial (maf-macrofilaricidal) activity at an oral dose of 200 mg/kg (for 5 days) against A. viteae in Mastomys coucha.
In assay [15] the test system is Rattus norvegicus. The description is as §6. The class given is functional. Conditions: route intraperitoneal. The gist of the method:
as §3
The source holds these as a separate data set.

For assay [16], the system named is Mus musculus. The assay is described as follows: In vivo anti-filarial (mif-microfilaricidal) activity at an oral dose of 200 mg/kg (for 5 days) against A. viteae in Mastomys coucha. It counts as functional. A digest of the protocol:
as §1

In assay [17] the test system is Rattus norvegicus. Kind of assay: In vivo anti-filarial (mif-microfilaricidal) activity at an ip dose of 75 mg/kg (for 5 days) against Litomosoides carinii in cotton rats. The conditions noted are these: route intraperitoneal. The class given is functional.
Assay [18] has as its system Mus musculus. Kind of assay: In vivo anti-filarial (maf-macrofilaricidal) activity at an ip dose of 100 mg/kg (for 5 days) against Brugia malayi. It counts as functional. Conditions: route intraperitoneal.
The subject of assay [19] is Mus musculus. Kind of assay: In vivo anti-filarial (mif-microfilaricidal) activity at an ip dose of 100 mg/kg (for 5 days) against Brugia malayi. The class given is functional. Conditions: route intraperitoneal.

Each structure is given as a SMILES string. Values joined by “and” are separate entries in the source; they are usually repeats but may differ in a detail not shown here. Equal values may be shown once.

As to `COC(=O)c1cc2c([nH]c3ccccc32)c(-c2cccc(Br)c2)n1`, the Activity with Acanthocheilonema viteae [1] amounted to 0%; in the assay on Acanthocheilonema viteae [2], 100%; in the assay with Acanthocheilonema viteae [3], 84%.
Regarding `COC(=O)c1cc2c([nH]c3ccccc32)c(-c2cccc(Cl)c2)n1`, the Activity with Acanthocheilonema viteae [1] is given as 0%; in the assay on Acanthocheilonema viteae [3] it was 81%.
On to `Cc1ccc(-c2[nH]c(CO)cc3c4ccccc4nc2-3)cc1`, for which the Activity with Acanthocheilonema viteae [1] came to 0%; with Acanthocheilonema viteae [2], 40%; with Acanthocheilonema viteae [3] it was 0%.
Consider `COC(=O)c1cc2c([nH]c3ccccc32)c(-c2ccsc2)n1`, for which the Activity in the assay with Acanthocheilonema viteae [1] is 0%; in the assay with Acanthocheilonema viteae [3], 60%.
`COC(=O)C1Cc2c([nH]c3ccccc23)C(c2ccc(F)cc2)N1` (stereo not given): the Activity is 0% in the assay with Acanthocheilonema viteae [1] and 25% with Acanthocheilonema viteae [3].
For `NC(=O)c1cc2c([nH]c3ccccc32)c(-c2ccsc2)n1`, in that order: 0% and 89%.
For `COC(=O)C1Cc2c([nH]c3ccccc23)C(c2ccc(C)cc2)N1` (stereo not given), in that order: 0% and 90%.
Turning to `OCc1cc2c([nH]c3ccccc32)c(-c2ccc(Cl)cc2)n1`, the Activity with Mus musculus [4] amounted to 0%; in the assay with Rattus norvegicus [5], 0%; in the assay with Acanthocheilonema viteae [6], 94%; in the assay on Acanthocheilonema viteae [1] it was 76%; in the assay on Acanthocheilonema viteae [2], 75%; with Mus musculus [7], 0%. Further, the Activity with Mus musculus [8] came out at 85%; in the assay on Acanthocheilonema viteae [3] it was 56%; in the assay with Acanthocheilonema viteae [9] it was 0%; with Mus musculus [10] it was 62%; in the assay with Rattus norvegicus [11] it was 29%; in the assay with Rattus norvegicus [12], 95%. Besides, in the assay with Mus musculus [13], the Activity is 56% and 69%.
On to `COC(=O)c1cc2c([nH]c3ccccc32)c(-c2ccccc2F)n1`, for which the Activity is listed as 0% in the assay with Acanthocheilonema viteae [1] and 44% in the assay on Acanthocheilonema viteae [3].
For `COC(=O)C1Cc2c([nH]c3ccccc23)C(c2ccsc2)N1` (stereo not given), in that order: 0% and 57%.
Turning to `COC(=O)c1cc2c([nH]c3ccccc32)c(-c2ccccc2Cl)n1`, the Activity came out at 0% with Acanthocheilonema viteae [1] and 94% in the assay on Acanthocheilonema viteae [3].
On to `NC(=O)c1cc2c([nH]c3ccccc32)c(-c2ccc(Cl)cc2)n1`, for which the Activity amounted to 0% in the assay with Acanthocheilonema viteae [1], 60% with Acanthocheilonema viteae [2] and 0% in the assay on Acanthocheilonema viteae [3].
On to `COC(=O)C1Cc2c([nH]c3ccccc23)C(c2ccc(Cl)cc2)N1` (stereo not given), for which the figures for the Activity in the assay on Acanthocheilonema viteae [1], with Acanthocheilonema viteae [2] and with Acanthocheilonema viteae [3] were 94%, 100% and 39%, respectively.
The matching figures for `COC(=O)c1cc2c([nH]c3ccccc32)c(-c2cccs2)n1`: 62%, 0% and 45%.
For the compound `OCc1cc2c([nH]c3ccccc32)c(-c2ccc(F)cc2)n1`, the Activity in the assay on Acanthocheilonema viteae [1] turned out to be 0%; in the assay with Acanthocheilonema viteae [3], 75%.
With `NC(=O)c1cc2c([nH]c3ccccc32)c(-c2cccc(Cl)c2)n1`, the Activity in the assay with Acanthocheilonema viteae [1] is 84%; in the assay with Acanthocheilonema viteae [2], 50%; with Acanthocheilonema viteae [3], 0%.
Regarding `NC(=O)c1cc2c([nH]c3ccccc32)c(-c2cccs2)n1`, the Activity in the assay on Acanthocheilonema viteae [1] turned out to be 93%; with Acanthocheilonema viteae [3] it was 0%.
For `COC(=O)C1Cc2c([nH]c3ccccc23)C(c2cccc(Br)c2)N1` (stereo not given), in that order: 90% and 0%.
Turning to `COC(=O)c1cc2c([nH]c3ccccc32)c(-c2ccc(C)cc2)n1`, the values for the Activity in the assay with Acanthocheilonema viteae [1] and in the assay with Acanthocheilonema viteae [3] were 0% and 100%, respectively.
`NNC(=O)c1cc2c([nH]c3ccccc32)c(-c2ccsc2)n1`: the Activity came to 91% with Acanthocheilonema viteae [1] and 0% in the assay on Acanthocheilonema viteae [3].
For `COC(=O)C1Cc2c([nH]c3ccccc23)C(c2cccc(Cl)c2)N1` (stereo not given), in that order: 0% and 50%.
On to `COC(=O)C1Cc2c([nH]c3ccccc23)C(c2ccccc2Cl)N1` (stereo not given), for which the Activity in the assay with Acanthocheilonema viteae [14] came to 0%; in the assay with Rattus norvegicus [15] it was 20%; in the assay with Rattus norvegicus [5], 88%; in the assay with Acanthocheilonema viteae [1] it was 0%; in the assay on Mus musculus [16] it was 0%; with Acanthocheilonema viteae [3], 93%. Moreover, the Activity in the assay with Rattus norvegicus [11] was 0%.
As for `COC(=O)c1cc2c([nH]c3ccccc32)c(-c2ccc(F)cc2)n1`, the Activity is on record as 0% in the assay on Acanthocheilonema viteae [1], 67% in the assay on Acanthocheilonema viteae [2] and 56% in the assay with Acanthocheilonema viteae [3].
For `NC(=O)c1cc2c([nH]c3ccccc32)c(-c2ccccc2Cl)n1`, in that order: 44%, 100% and 86%.
Take `NC(=O)c1cc2c([nH]c3ccccc32)c(-c2cccc(Br)c2)n1`: the Activity is reported as 0% in the assay on Acanthocheilonema viteae [1] and 69% with Acanthocheilonema viteae [3].
On to `CCN(CC)C(=O)N1CCN(C)CC1.O=C(O)CC(O)(CC(=O)O)C(=O)O` [DIETHYLCARBAMAZINE CITRATE], for which the Activity in the assay on Rattus norvegicus [15] is on record as 0%; in the assay with Rattus norvegicus [17], 90%; in the assay on Acanthocheilonema viteae [1], 90%; in the assay with Mus musculus [18], 0%; in the assay on Acanthocheilonema viteae [3] it was 0%; in the assay with Mus musculus [19], 90%.

Values taken from ChEMBL document CHEMBL1132723, “Potent 1,3-disubstituted-9H-pyrido[3,4-b]indoles as new lead compounds in antifilarial chemotherapy” (1999).
